# From ChEMBL document CHEMBL3865827, “A novel class of ethacrynic acid derivatives as promising drug-like potent generation of anticancer agents with established mechanism of action” (Eur J Med Chem, 2016)
# Calls of active or inactive are those of the source. No cut-off for these calls is given here.
# Tests used:
# [1] = Cytotoxicity against human HL60 cells assessed as reduction in cell viability after 24 hrs by MTS assay; assay type: functional, cell-based; conditions: HL-60, 24 h
# [2] = Cell cycle arrest in human HL60 cells assessed as accumulation at G2/M phase at 2.5 uM after 48 hrs by propidium iodide-staining based FACS analysis (reference value: 2.2 %); assay type: functional; conditions: HL-60
# Outline: (§1)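 HL60 cells, 25,000 per well, exposed 24 and 48 h to 2.5 µM compounds; controls DMSO (1% final). Propidium iodide staining, flow cytometry; fractions in sub-G1, G0/G1, S and G2/M quantified.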
# [3] = test system: HL-60; test: Induction of apoptosis in human HL60 cells assessed as early apoptotic cells at 50 uM after 24 hrs by Annexin V/7AAD-dual staining based FACS analysis (reference value: 7.7 %); assay type: functional
# Outline: (§2)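 HL60 cells treated 24 h with EA (10 or 50 µM) or derivatives (5 µM); controls vehicle only. Annexin V/7-AAD staining, flow cytometry; cells classed as dead, necrotic/late apoptotic, intact or early apoptotic, as percentages.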
# [4] = test system: HL-60; test: Induction of apoptosis in human HL60 cells assessed as necrotic/late apoptotic cells at 50 uM after 24 hrs by Annexin V/7AAD-dual staining based FACS analysis (reference value: 0.6 %); assay type: functional; outline: as §2
# [5] = test system: KB; test: Induction of necrosis in human KB cells assessed as increase in LDH release at 50 uM after 24 to 48 hrs by fluorescence assay; assay type: functional, cell-based
# [6] = test system: HL-60; test: Induction of apoptosis in human HL60 cells assessed as dead cells at 50 uM after 24 hrs by Annexin V/7AAD-dual staining based FACS analysis (reference value: 0.1 %); assay type: functional
# [7] = Cell cycle arrest in human HL60 cells assessed as accumulation at G2/M phase at 2.5 uM after 24 hrs by propidium iodide-staining based FACS analysis (reference value: 5.1 %); assay type: functional; conditions: HL-60; outline: as §1
# [8] = test system: HL-60; test: Induction of apoptosis in human HL60 cells assessed as dead cells at 10 uM after 24 hrs by Annexin V/7AAD-dual staining based FACS analysis (reference value: 0.1 %); assay type: functional
# [9] = test system: HCT-116; test: Induction of necrosis in human HCT116 cells assessed as increase in LDH release 50 uM after 24 to 48 hrs by fluorescence assay; assay type: functional, cell-based
# [10] = test system: HL-60; test: Induction of apoptosis in human HL60 cells assessed as early apoptotic cells at 10 to 50 uM after 24 hrs by Annexin V/7AAD-dual staining based FACS analysis; assay type: functional, cell-based; outline: as §2
# [11] = Cell cycle arrest in human HL60 cells assessed as accumulation at sub G1 phase at 2.5 uM after 24 hrs by propidium iodide-staining based FACS analysis (reference value: 2.6 %); assay type: functional; conditions: HL-60; outline: as §1
# [12] = Antiproliferative activity against human HCT116 cells after 24 to 72 hrs by MTS assay; assay type: functional, cell-based; conditions: HCT-116
# [13] = Antiproliferative activity against human PC3 cells after 24 to 72 hrs by MTS assay; assay type: functional, cell-based; conditions: PC-3
# [14] = Cell cycle arrest in human HL60 cells assessed as accumulation at G0/G1 phase at 2.5 uM after 24 hrs by propidium iodide-staining based FACS analysis (reference value: 43.5 %); assay type: functional; conditions: HL-60; outline: as §1
# [15] = test system: HL-60; test: Induction of apoptosis in human HL60 cells assessed as dead cells at 10 to 50 uM after 24 hrs by Annexin V/7AAD-dual staining based FACS analysis
# [16] = test system: HL-60; test: Induction of apoptosis in human HL60 cells assessed as necrotic/late apoptotic cells at 10 uM after 24 hrs by Annexin V/7AAD-dual staining based FACS analysis (reference value: 0.6 %); assay type: functional; outline: as §2
# [17] = test system: HL-60; test: Antiproliferative activity against human HL60 cells at 50 uM after 24 hrs by viacount-reagent based FACS analysis
# [18] = test system: HL-60; test: Induction of apoptosis in human HL60 cells assessed as intact cells at 10 uM after 24 hrs by Annexin V/7AAD-dual staining based FACS analysis (reference value: 91.6 %); assay type: functional; outline: as §2
# [19] = test system: KB; test: Selectivity index, ratio of IC50 for Cyprinus carpio EPC to IC50 for human KB cells
# [20] = Antiproliferative activity against human HL60 cells after 24 to 72 hrs by MTS assay; assay type: functional, cell-based; conditions: HL-60
# Outline: (§3)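 Cells plated, then dosed 24 h later with compounds in DMSO (1% final; controls DMSO alone), exposed 24 or 72 h. Proliferation inhibition measured as previously reported (MTS/NADH reagent). IC50 from duplicate experiments over 0.5 nM–100 µM. KB grown in D-MEM with 10% fetal calf serum, penicillin, streptomycin, fungizone, 5% CO2; other lines in complete RPMI. EPC are quiescent Cyprinus carpio endothelial progenitor cells.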
# [21] = test system: HL-60; test: Selectivity index, ratio of IC50 for Cyprinus carpio EPC to IC50 for human HL60 cells
# [22] = Cell cycle arrest in human HL60 cells assessed as accumulation at G0/G1 phase at 2.5 uM after 48 hrs by propidium iodide-staining based FACS analysis (reference value: 43.8 %); assay type: functional; conditions: HL-60; outline: as §1
# [23] = Cell cycle arrest in human HL60 cells assessed as accumulation at sub G1 phase at 2.5 uM after 48 hrs by propidium iodide-staining based FACS analysis (reference value: 1.4 %); assay type: functional; conditions: HL-60; outline: as §1
# [24] = test system: HL-60; test: Induction of apoptosis in human HL60 cells assessed as early apoptotic cells at 10 uM after 24 hrs by Annexin V/7AAD-dual staining based FACS analysis (reference value: 7.7 %); assay type: functional; outline: as §2
# [25] = Antiproliferative activity against human KB cells after 24 to 72 hrs by MTS assay; assay type: functional, cell-based; outline: as §3
# [26] = Cell cycle arrest in human HL60 cells assessed as accumulation at S phase at 2.5 uM after 24 hrs by propidium iodide-staining based FACS analysis (reference value: 48.9 %); assay type: functional; conditions: HL-60; outline: as §1
# [27] = test system: MRC5; test: Induction of necrosis in human MRC5 SV2 cells assessed as increase in LDH release at 50 uM after 24 to 48 hrs by fluorescence assay; assay type: functional, cell-based
# [28] = test system: HL-60; test: Induction of apoptosis in human HL60 cells assessed as necrotic/late apoptotic cells at 10 to 50 uM after 24 hrs by Annexin V/7AAD-dual staining based FACS analysis
# [29] = Antiproliferative activity against human MCF7 cells after 24 to 72 hrs by MTS assay; assay type: functional, cell-based
# [30] = Cell cycle arrest in human HL60 cells assessed as accumulation at S phase at 2.5 uM after 48 hrs by propidium iodide-staining based FACS analysis (reference value: 52.6 %); assay type: functional; conditions: HL-60; outline: as §1
# [31] = Antiproliferative activity against Cyprinus carpio EPC after 24 to 72 hrs by MTS assay
# [32] = test system: HL-60; test: Induction of apoptosis in human HL60 cells assessed as intact cells at 10 to 50 uM after 24 hrs by Annexin V/7AAD-dual staining based FACS analysis; assay type: functional, cell-based; outline: as §2
# [33] = test system: HL-60; test: Induction of apoptosis in human HL60 cells assessed as intact cells at 50 uM after 24 hrs by Annexin V/7AAD-dual staining based FACS analysis (reference value: 91.6 %); assay type: functional; outline: as §2
# [34] = Antiproliferative activity against human SKOV3 cells after 24 to 72 hrs by MTS assay; assay type: functional, cell-based; conditions: SK-OV-3
# [35] = Antiproliferative activity against human OVCAR8 cells after 24 to 72 hrs by MTS assay; assay type: functional, cell-based; conditions: OVCAR-8
smiles,measurement,setting,value
C=C(CC)C(=O)c1ccc(OCC(=O)O)c(Cl)c1Cl [ETHACRYNIC ACID],IC50,[1],38 µM
same,Activity,[2],1.3%
same,Activity,[3],41.3%
same,Activity,[4],0.8%
same,Activity,[5],Active
same,Activity,[6],0%
same,Activity,[7],8.3%
same,Activity,[8],0.1%
same,Activity,[9],Active
same,Activity,[10],Active
same,Activity,[11],2.7%
same,IC50,[12],75 µM
same,IC50,[13],75 µM
same,Activity,[14],45.4%
same,Activity,[15],Active
same,Activity,[16],0.9%
same,Activity,[17],Active
same,Activity,[18],87.8%
same,Ratio IC50,[19],>9
same,IC50,[20],46 µM
same,Ratio IC50,[21],>2
same,Activity,[22],41.5%
same,Activity,[23],3.1%
same,Activity,[24],11.2%
same,IC50,[25],11 µM
same,Activity,[26],43.6%
same,Activity,[27],Active
same,Activity,[28],Active
same,IC50,[29],41 µM
same,Activity,[30],54.1%
same,IC50,[31],> 100 µM
same,Activity,[32],Active
same,Activity,[33],57.9%
same,IC50,[34],> 100 µM
same,IC50,[35],72 µM
